These results are taken from PMC5519285 (Pharmacology, biochemistry, and behavior, 2017).

Structures are written as SMILES. Entries after “also recorded” stand apart in the source; their conditions may differ. Like-named read-outs stand apart in the source and are kept apart here. Marks after values point to notes of the source that are not given here.

For experiment [1], the system named is rats. The experiment is described as follows: Pentylenetetrazole. Format: in vivo, rat. As to conditions: i.p. The gist of the method:
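Male Sprague Dawley rats (90–110 g), test compound suspended in 1% hydroxyethylcellulose/0.05% tween 80/0.05% antifoam, given 30 mg/kg i.p. 30 min before testing. Percent of rats without clonic convulsions recorded, 5 rats/group (vehicle 20), Fisher's exact test.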

Experiment [2] relates to rats. As to conditions: cited from earlier work.
The conditions of experiment [3]: ref Poe et al., 2016; cited from earlier work.
Experiment [4] deals with hGABAAR (α5β3γ2) (Homo sapiens, UniProt P18507+P31644). The experiment is classed as cell-based.
Chain of hGABAAR (α5β3γ2) (P31644 32-462): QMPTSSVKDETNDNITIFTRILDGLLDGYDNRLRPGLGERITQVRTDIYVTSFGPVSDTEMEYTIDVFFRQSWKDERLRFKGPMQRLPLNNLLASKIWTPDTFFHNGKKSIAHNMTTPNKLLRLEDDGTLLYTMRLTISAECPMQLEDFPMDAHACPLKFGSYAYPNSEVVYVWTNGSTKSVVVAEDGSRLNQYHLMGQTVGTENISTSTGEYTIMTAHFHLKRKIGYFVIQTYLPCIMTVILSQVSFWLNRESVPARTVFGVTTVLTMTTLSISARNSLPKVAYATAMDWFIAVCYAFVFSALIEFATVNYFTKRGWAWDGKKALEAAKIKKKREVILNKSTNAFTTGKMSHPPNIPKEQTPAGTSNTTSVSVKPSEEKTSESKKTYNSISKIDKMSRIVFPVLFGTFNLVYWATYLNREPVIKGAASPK
Chain of hGABAAR (α5β3γ2) (P28472 26-473 partner): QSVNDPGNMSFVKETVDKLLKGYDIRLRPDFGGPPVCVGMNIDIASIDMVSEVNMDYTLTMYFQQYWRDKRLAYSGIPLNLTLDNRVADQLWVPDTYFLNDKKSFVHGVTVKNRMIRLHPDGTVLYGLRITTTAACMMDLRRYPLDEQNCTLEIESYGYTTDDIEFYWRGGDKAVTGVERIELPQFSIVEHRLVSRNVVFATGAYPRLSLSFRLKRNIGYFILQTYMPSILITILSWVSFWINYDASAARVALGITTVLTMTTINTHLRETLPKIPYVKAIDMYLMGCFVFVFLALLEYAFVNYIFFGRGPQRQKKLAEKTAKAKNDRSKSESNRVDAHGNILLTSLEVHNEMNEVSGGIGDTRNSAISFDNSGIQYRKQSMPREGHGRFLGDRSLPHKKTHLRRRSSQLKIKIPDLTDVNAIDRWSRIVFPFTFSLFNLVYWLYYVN
Chain of hGABAAR (α5β3γ2) (P18507 40-475): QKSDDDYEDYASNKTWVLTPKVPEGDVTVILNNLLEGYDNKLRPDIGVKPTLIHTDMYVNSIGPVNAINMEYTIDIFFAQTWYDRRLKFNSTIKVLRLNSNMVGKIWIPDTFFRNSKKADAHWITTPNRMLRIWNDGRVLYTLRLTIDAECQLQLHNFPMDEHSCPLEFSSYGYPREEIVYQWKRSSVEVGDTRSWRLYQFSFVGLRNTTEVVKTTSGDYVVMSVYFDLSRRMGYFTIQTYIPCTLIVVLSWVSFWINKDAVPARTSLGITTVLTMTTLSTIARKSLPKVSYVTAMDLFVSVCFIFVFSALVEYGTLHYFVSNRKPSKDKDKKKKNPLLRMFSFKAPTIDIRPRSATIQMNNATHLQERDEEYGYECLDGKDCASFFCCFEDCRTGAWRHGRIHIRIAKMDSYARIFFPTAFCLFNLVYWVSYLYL
The target in experiment [5] is hGABAAR (α3β3γ2) (Homo sapiens, UniProt P18507+P34903). The experiment is classed as cell-based.
Chain of hGABAAR (α3β3γ2) (P34903 29-492): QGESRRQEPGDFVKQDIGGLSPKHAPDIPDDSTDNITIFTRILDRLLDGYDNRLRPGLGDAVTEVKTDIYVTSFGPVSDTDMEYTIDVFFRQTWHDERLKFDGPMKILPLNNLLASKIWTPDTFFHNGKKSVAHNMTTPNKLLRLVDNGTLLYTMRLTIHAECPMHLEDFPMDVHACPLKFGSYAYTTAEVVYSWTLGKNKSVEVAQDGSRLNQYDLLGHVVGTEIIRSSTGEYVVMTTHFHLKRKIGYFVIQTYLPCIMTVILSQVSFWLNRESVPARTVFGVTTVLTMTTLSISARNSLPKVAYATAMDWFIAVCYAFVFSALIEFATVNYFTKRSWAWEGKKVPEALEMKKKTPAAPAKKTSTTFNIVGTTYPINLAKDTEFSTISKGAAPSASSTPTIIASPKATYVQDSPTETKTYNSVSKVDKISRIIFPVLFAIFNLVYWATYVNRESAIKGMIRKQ
Chain of hGABAAR (α3β3γ2) (P28472 26-473 partner): as the sequence (P28472 26-473 partner) above
Chain of hGABAAR (α3β3γ2) (P18507 40-475): as the sequence (P18507 40-475) above
Experiment [6] deals with hGABAAR (α2β3γ2) (Homo sapiens, UniProt P18507+P47869). The experiment is classed as cell-based.
Chain of hGABAAR (α2β3γ2) (P47869 29-451): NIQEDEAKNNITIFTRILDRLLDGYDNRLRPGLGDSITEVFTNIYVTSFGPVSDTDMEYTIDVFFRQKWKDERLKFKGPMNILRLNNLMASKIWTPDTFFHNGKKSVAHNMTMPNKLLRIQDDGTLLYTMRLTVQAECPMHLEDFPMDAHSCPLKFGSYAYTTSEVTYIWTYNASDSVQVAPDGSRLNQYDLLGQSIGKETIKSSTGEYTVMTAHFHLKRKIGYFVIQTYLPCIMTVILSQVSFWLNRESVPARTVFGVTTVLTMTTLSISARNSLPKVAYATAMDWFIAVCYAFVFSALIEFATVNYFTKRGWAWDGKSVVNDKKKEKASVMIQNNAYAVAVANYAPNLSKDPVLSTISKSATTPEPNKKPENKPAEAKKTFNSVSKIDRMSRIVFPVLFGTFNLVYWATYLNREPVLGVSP
Chain of hGABAAR (α2β3γ2) (P28472 26-473 partner): as the sequence (P28472 26-473 partner) above
Chain of hGABAAR (α2β3γ2) (P18507 40-475): as the sequence (P18507 40-475) above
The test system of experiment [7] is mice. As to conditions: ref Lewter et al., 2017; cited from earlier work.
Experiment [8] has as its target hGABAAR (α1β3γ2) (Homo sapiens, UniProt P14867+P18507). The experiment is classed as cell-based. As to conditions: HEK293 cells, human α1β3γ2, peak GABA EC15-evoked current.

Chain of hGABAAR (α1β3γ2) (P14867 28-456): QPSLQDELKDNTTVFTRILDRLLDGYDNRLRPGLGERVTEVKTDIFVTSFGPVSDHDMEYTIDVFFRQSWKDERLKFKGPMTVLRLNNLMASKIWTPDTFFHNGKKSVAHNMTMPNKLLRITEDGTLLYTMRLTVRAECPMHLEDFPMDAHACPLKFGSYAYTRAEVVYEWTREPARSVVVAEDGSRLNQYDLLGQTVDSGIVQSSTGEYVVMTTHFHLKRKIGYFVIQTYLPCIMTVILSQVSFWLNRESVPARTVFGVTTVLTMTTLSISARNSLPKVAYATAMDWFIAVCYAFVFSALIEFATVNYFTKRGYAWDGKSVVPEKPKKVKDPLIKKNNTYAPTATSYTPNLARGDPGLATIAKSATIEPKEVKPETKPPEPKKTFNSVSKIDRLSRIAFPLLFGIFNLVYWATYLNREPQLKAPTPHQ
Chain of hGABAAR (α1β3γ2) (P28472 26-473 partner): as the sequence (P28472 26-473 partner) above
Chain of hGABAAR (α1β3γ2) (P18507 40-475): as the sequence (P18507 40-475) above

`C#Cc1ccc2c(c1)C(c1ccccn1)=NCc1c(C(=O)OCC)ncn1-2` [HZ-166]: the “reduction of convulsions induced by PTZ” value in experiment [1] (30 mg/kg) is 60%. Also, the “activity in Vogel conflict test (punished drinking)” value in experiment [2] (ref Poe et al., 2016) was “not active”. The marble-burying result in experiment [3] was “decreased marble-burying”.

For `NCCCC(=O)O` [GABA], the “average maximum negative current amplitude” value is on record as 0.9 nA in experiment [4] (saturating concentration of GABA, α5β3γ2); 1.0 nA in experiment [5] (saturating concentration of GABA, α3β3γ2); 0.8 nA in experiment [6] (saturating concentration of GABA, α2β3γ2).

For `C#Cc1ccc2c(c1)C(c1ccccn1)=NCc1c(-c3cnco3)ncn1-2` [Compound 9, 5-(8-Ethynyl-6-(pyridin-2-yl)-4H-benzo[f]imidazo[1,5-a][1,4]diazepin-3-yl)oxazole], the “activity in Vogel conflict test (punished drinking)” value in experiment [2] (ref Poe et al., 2016, listed as KRM-II-81) is given as “increased punished drinking; also recorded: efficacious”. In experiment [7], the acid-induced pain behaviors entry is listed as “attenuated acid-induced pain behaviors”.

Take `CN1C(=O)CN=C(c2ccccc2)c2cc(Cl)ccc21` [Diazepam, diazepam]: the “GABAA-a1 Max (%GABA)” value in experiment [8] was 171.9 %GABA. For the same molecule, the “GABAA-a5 Max (%GABA)” value in experiment [4] (HEK293 cells, human α5β3γ2, peak GABA EC15-evoked current) was determined as 220.7 %GABA. For the same molecule, the “GABAA-a3 Max (%GABA)” value in experiment [5] (HEK293 cells, human α3β3γ2, peak GABA EC15-evoked current) stood at 265.6 %GABA. In experiment [6] (HEK293 cells, human α2β3γ2, peak GABA EC15-evoked current), the “GABAA-a2 Max (%GABA)” value is 203.4 %GABA.

As for `CCCC(CCC)C(=O)O` [Valpro, valproic acid], the “Anticonvulsant Effect (percent of animals protected, no clonic convulsions)” value in experiment [1] (valproic acid 300 mg/kg, 35 mg/kg pentylenetetrazole s.c.) is 100 ^* percent.
